Data on eleven compounds can be found in ChEMBL document CHEMBL1641594, “Cytotoxicity of new polyfluorinated 1,4-naphtoquinones with diverse substituents in the quinone moiety” (Bioorg Med Chem, 2011).

Data set [1] deals with RPMI-8226. The data set can be described thus: Ratio of compound IC50 to F-Cpd5 IC50 for human RPMI8226 cells. It is filed as functional, cell-based.
In data set [2] the test system is MCF7. Nature of the data set: Ratio of compound IC50 to F-Cpd5 IC50 for human MCF7 cells. It is filed as functional, cell-based.
Data set [3] is described as follows: Cytotoxicity against mouse LMTK cells after 72 hrs by MTT assay. It is filed as cell-based. As to conditions: L-M(TK-). The method, boiled down: (§1)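 RPMI 8226, MCF-7, LMTK and primary mouse fibroblasts (PMF) were seeded at ~2000 cells per well and preincubated 24 h at 37 °C, 5% CO2, in IMDM or RPMI 1640. Compounds were then added and cells incubated a further 72 h. Viable cells were quantified by MTT colorimetric assay, and the concentration giving 50% growth inhibition (IC50) was derived. Values are mean ± SD of at least three independent experiments.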
(In general: Tetrazolium assays rely on reduction of a dye to a coloured formazan, in cell work by metabolically active cells.)

In data set [4] the test system is MCF7. The data set can be described thus: Ratio of IC50 for human MCF7 cellss to IC50 for human RPMI8226 cells. It is filed as functional.
Data set [5] concerns MCF7. Nature of the data set: Cytotoxicity against human MCF7 cells after 72 hrs by MTT assay. It is filed as functional, cell-based. As to conditions: MCF7, 72 h. The method, boiled down: as §1
In data set [6] the test system is Salmonella typhimurium. Nature of the data set: Reduction of spontaneous mutagenesis in histidine-dependent Salmonella Typhimurium TA102 harboring histidine operon mutant assessed as inhibition of H2O2-induced formation of mutants from 150% to 100% of revertants after 48 hrs by Ames test. It is filed as functional, organism-based, Salmonella enterica subsp. enterica serovar Typhimurium. As to conditions: Salmonella enterica, TA102, 48 h. The method, boiled down:
(§2)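 S. typhimurium TA102 Ames test without metabolic activation. Single colony grown 15 h at 37 °C with shaking in LB with ampicillin (50 µg/ml) and tetracycline (2 µg/ml). Overnight culture mixed with compound at varied concentrations, with or without 3 mM H2O2, in 0.6% top agar at 42 °C. Poured onto minimal 0.2% glucose plates, incubated 48 h at 37 °C, revertants counted. Untreated revertant count set as 100%. At least three independent experiments.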

In data set [7] the test system is Salmonella typhimurium. Nature of the data set: Reduction of spontaneous mutagenesis in histidine-dependent Salmonella Typhimurium TA102 harboring histidine operon mutant assessed as inhibition of H2O2-induced formation of mutants from 100% to 50% of revertants after 48 hrs by Ames test. To be noted: Salmonella enterica, TA102, 48 h. It is filed as functional, organism-based, Salmonella enterica subsp. enterica serovar Typhimurium. The method, boiled down:
as §2
(In general: The Ames test uses bacterial strains that need an amino acid and regain growth without it when mutated back.)

Data set [8] can be described thus: Cytotoxicity against PMF after 72 hrs by MTT assay. Details: species or system Mus musculus. The method, boiled down: as §1
Data set [9] concerns Salmonella typhimurium. The data set can be described thus: Reduction of spontaneous mutagenesis in histidine-dependent Salmonella Typhimurium TA102 harboring histidine operon mutant assessed as concentration required to suppress 100% to 50% mutagenesis after 48 hrs by Ames test. It is filed as functional, organism-based, Salmonella enterica subsp. enterica serovar Typhimurium. As to conditions: Salmonella enterica, TA102, 48 h. The gist of the method:
as §2

Data set [10] concerns RPMI-8226. The data set can be described thus: Cytotoxicity against human RPMI8226 cells after 72 hrs by MTT assay. It is filed as functional, cell-based. As to conditions: RPMI-8226, 72 h. The method, boiled down:
as §1

Data set [11] in a line: Cytotoxicity against mouse LMTK cells at 30 uM after 72 hrs by MTT assay. It is filed as cell-based.
Data set [12] can be described thus: Cytotoxicity against PMF at 25 ug/ml after 72 hrs by MTT assay. To be noted: mouse, PMF cells; read-out: INH. The gist of the method:
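Cells (~2000 per well) were preincubated 24 h at 37 °C, 5% CO2, in IMDM or RPMI 1640, then exposed to compound for 72 h with MTT read-out. Where cytotoxicity was low, percent growth inhibition at the highest concentration tested was recorded instead of an IC50. Values are mean ± SD of at least three independent experiments.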

Data set [13] can be described thus: Cytotoxicity against PMF at 25 ug/ml after 72 hrs by MTT assay. As to conditions: mouse.

Turning to `CC(C)(C)NC1=C(F)C(=O)c2c(F)c(F)c(F)c(F)c2C1=O`, the “Ratio IC50” value in the data set with RPMI-8226 [1] and with MCF7 [2] was 2 in each case.

For the compound `CCN(CC)C1=C(F)C(=O)c2c(F)c(F)c(F)c(F)c2C1=O`, the “Ratio IC50” value in the data set with RPMI-8226 [1] and with MCF7 [2] was 2 throughout.

As for `CCNC1=C(F)C(=O)c2c(F)c(F)c(F)c(F)c2C1=O`, the “Ratio IC50” value in the data set with RPMI-8226 [1] and with MCF7 [2] was 2 in each case.

Take `O=C1C(F)=C(Nc2ccccc2)C(=O)c2c(F)c(F)c(F)c(F)c21`: the “Ratio IC50” value with RPMI-8226 [1] and in the data set on MCF7 [2] was 2 in each case.

One may read the IC50 as the midpoint of a concentration-inhibition curve. Consider `O=C1C(F)=C(NCCO)C(=O)c2c(F)c(F)c(F)c(F)c21`, for which the 50% inhibitory concentration (IC50) was found to be 11.7 µM in data set [3]; 5.8 µM with MCF7 [5]; 26 µM with Salmonella typhimurium [6]; 44.9 µM in the data set with Salmonella typhimurium [7]; 3.3 µM in [8]; 54 µM in the data set on Salmonella typhimurium [9]. In addition, it took 1.2 µM to reach half-maximal inhibition with RPMI-8226 [10] (IC50). Moreover, the results for the “Ratio IC50” value in the data set with MCF7 [4] and in the data set with MCF7 [2] were 4.8 and 13, respectively.

With `COC1=C(OC)C(=O)c2c(F)c(F)c(F)c(F)c2C1=O`, the IC50 in data set [3] is 8.6 µM; with MCF7 [5], 6 µM; in the data set on Salmonella typhimurium [6], 38.3 µM; in the data set with Salmonella typhimurium [7], 53.8 µM; in data set [8] it was 18.9 µM; in the data set on Salmonella typhimurium [9], 198 µM. In addition, the 50% inhibitory concentration (IC50) in the data set with RPMI-8226 [10] amounted to 0.96 µM. For the same compound, the Ratio IC50 with MCF7 [4] amounted to 6; with MCF7 [2] it was 13.

Turning to `CN(CCO)C1=C(F)C(=O)c2c(F)c(F)c(F)c(F)c2C1=O`, the IC50 in [3] is 44.5 µM; in the data set on MCF7 [5], 2.4 µM; with Salmonella typhimurium [6], 3.4 µM; in the data set on Salmonella typhimurium [7], 30.2 µM; in data set [8] it was 24.9 µM; in the data set on Salmonella typhimurium [9], 37.6 µM. Besides, it took 5.6 µM to reach half-maximal inhibition in the data set on RPMI-8226 [10] (IC50). The “Ratio IC50” value in the data set on MCF7 [2] is reported as 13.

For the compound `O=C1C(F)=C(N2CCOCC2)C(=O)c2c(F)c(F)c(F)c(F)c21`, the half-inhibitory concentration (IC50) in data set [3] is 30 µM; in the data set with MCF7 [5], 5.7 µM; in the data set with Salmonella typhimurium [6], 54 µM; in the data set on Salmonella typhimurium [7] it was 169 µM; with Salmonella typhimurium [9] it was 131 µM; in the data set with RPMI-8226 [10], 6 µM. This compound also had an Activity in data set [11] of 50%. The “Ratio IC50” value in the data set on MCF7 [2] is listed as 13. The cytotoxicity at 72 h, 25 ug/ml in data set [12] is 45%. Further, the “activity at 25 ug/ml” value in data set [13] turned out to be 45%.

With `O=C1C(F)=C(N(CCO)CCO)C(=O)c2c(F)c(F)c(F)c(F)c21`, the half-maximal inhibitory concentration (IC50) in [3] was found to be 52.7 µM; in the data set with MCF7 [5], 7.5 µM; with Salmonella typhimurium [6] it was 2.9 µM; with Salmonella typhimurium [7], 45.3 µM; in data set [8], 34 µM; in the data set with Salmonella typhimurium [9] it was 275 µM. Besides, it took 5.1 µM to reach half-maximal inhibition in the data set with RPMI-8226 [10] (IC50). The “Ratio IC50” value in the data set on MCF7 [2] was 13.

`O=C1C=C(SCCO)C(=O)c2c(F)c(F)c(F)c(F)c21`: the “Ratio IC50” value with RPMI-8226 [1] came out at 5.3. The IC50 in data set [3] was determined as 25 µM; in the data set with MCF7 [5], 12.8 µM; in the data set on Salmonella typhimurium [6] it was 12.7 µM; in the data set on Salmonella typhimurium [7], 23.5 µM; in [8], 30 µM; in the data set with Salmonella typhimurium [9], 26.1 µM. The same compound registered an IC50 with RPMI-8226 [10] of 2.9 µM.

Consider `COC1=C(F)C(=O)c2c(F)c(F)c(F)c(F)c2C1=O`, for which the IC50 in data set [3] was 13.7 µM; in the data set on MCF7 [5], 26.5 µM; in the data set on Salmonella typhimurium [6] it was 2.8 µM; in the data set with Salmonella typhimurium [7], 20 µM; in data set [8], 8.9 µM; in the data set on Salmonella typhimurium [9] it was 39 µM. In the data set with RPMI-8226 [10], this compound had an IC50 of 4 µM.
